Hits are enriched below; roughly 3.5% of the tested compounds scored in any of these assays.
MrgX1 allo act = human MrgX1 positive allosteric modulation, primary screen; MrgX1-HEK293, Fluo-4 calcium flux, FDSS; stronger effect = higher value; B-score at 10 µM; actives 0.63% (n = 310,000);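 active = plate-corrected calcium response at least 3 library SD above typical, normal starting fluorescence, not activating the receptor alone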;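 note: compound read alongside a low EC10 to EC30 dose of BAM8-22 agonist; peak minus trough fluorescence over baseline measured at the second addition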
Target sequence (Q96LB2 whole entry, looked up): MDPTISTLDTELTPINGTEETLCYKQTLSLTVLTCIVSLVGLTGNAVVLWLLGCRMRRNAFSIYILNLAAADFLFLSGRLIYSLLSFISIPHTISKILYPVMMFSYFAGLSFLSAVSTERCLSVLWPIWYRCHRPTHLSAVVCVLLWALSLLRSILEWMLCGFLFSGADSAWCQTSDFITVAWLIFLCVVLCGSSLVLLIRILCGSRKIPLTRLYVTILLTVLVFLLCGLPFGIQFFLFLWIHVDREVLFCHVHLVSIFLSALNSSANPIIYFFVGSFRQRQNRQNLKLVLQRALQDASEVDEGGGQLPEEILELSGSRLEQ
MrgX1 ag = activates human MrgX1 receptor signaling. MrgX1-HEK293 cells, Fluo-4 calcium fluorescence, agonist mode; stronger effect = higher value. B-score at 10 µM. actives 0.44% (n = 310,000). AID 588627;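 active = calcium response B-score plate-corrected fluorescence ratio at least 3 library SD, with starting fluorescence B-score inside 5 SD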
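Assay system: stable human MrgX1 HEK293 cell line. Quantity: 15,000 cells per well. Schedule: cells plated overnight, dye loaded 0.5 h 37 °C, 0.5 h room temperature. Detection: Fluo-4 NW calcium-flux fluorescence, kinetic read. Read-out basis: peak-minus-minimum fluorescence over baseline, converted to B scores. Control set: positive and negative control wells on each plate.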
MrgX1 antagonist = antagonists of human MrgX1 receptor | Q96LB2 | MRGX1-HEK293 calcium flux, Fluo-4, BAM8-22 antagonism; stronger effect = lower value | B-score at 10 µM | actives 1.3% (n = 310,000) | AID 588676;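 active = calcium-response B-score plate-corrected more than 3 library SD below zero, starting fluorescence within 5 deviations, no agonist response on first addition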;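 note: peak minus trough fluorescence over baseline after final BAM8-22 challenge near maximal dose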
RGS4 inh = inhibitors of human RGS4; B-score at 10 µM; actives 0.45% (n = 310,000); HEK293 M3R/RGS4 inducible, Fluo-4 calcium flux; stronger effect = higher value; triggered by carbachol at its EC20;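 active = B-score, a plate-corrected calcium signal, over three deviations above library mean, with baseline fluorescence within five deviations of library mean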;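 note: RGS4 expression induced by doxycycline in cells with stable M3 receptor; B-score is computed from the integrated fluorescence ratio over baseline after carbachol; higher B-score means a larger calcium signal and so more RGS4 inhibition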
Target sequence (P49798 whole entry, looked up): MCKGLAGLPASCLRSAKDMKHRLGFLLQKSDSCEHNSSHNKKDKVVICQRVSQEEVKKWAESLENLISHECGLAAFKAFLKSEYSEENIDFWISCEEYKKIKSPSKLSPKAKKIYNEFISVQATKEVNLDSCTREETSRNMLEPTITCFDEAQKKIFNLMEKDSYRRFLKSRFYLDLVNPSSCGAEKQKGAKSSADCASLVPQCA
RGS4 pot = potentiators or activators of RGS4 | HEK293 M3R/inducible RGS4, carbachol calcium flux Fluo4; stronger effect = lower value | B-score at 10 µM | actives 0.92% (n = 310,000) | AID 463111;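 active = B-score of the integrated calcium signal more than 4 SD below the library mean, with starting fluorescence not abnormally high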;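 note: negative B-score means reduced calcium response which marks RGS4 activation or potentiation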
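Assay system: Inducible-RGS4 HEK293 cells carrying M3 receptor | Schedule: Compound preincubation 20 min at room temperature before agonist | Signal: Kinetic calcium fluorescence imaging with Fluo4-AM dye, 2 µM | Read-out basis: B score from integrated fluorescence ratio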
MrgX1 ag reconf = confirmation of human MrgX1 receptor agonists | shares compounds with MrgX1 ag | activation, % at 10 µM | AID 602412 | actives 78% (n = 600) | MrgX1-HEK293, Fluo-4 calcium fluorescence, FDSS;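 active = calcium signal rise, corrected for plate position, at least 3 library SD high, with starting brightness within 5 such deviations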
HEK293 Ca flux = MrgX1 antagonist counter-screen hit in parental HEK293 cells; shares compounds with MrgX1 antagonist; Fluo-4 calcium fluorescence, FDSS; fluorescence ratio F(max-min)/F0 at 10 µM; actives 2% (n = 4,000); AID 624111;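 active = duplicate-averaged calcium fluorescence ratio at least three times the standard deviation of buffer wells, a nonspecific response in parental cells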
HEK293 Ca counter = activity in parental HEK293 cells without MrgX1. shares compounds with MrgX1 antagonist. parental HEK293 calcium flux, Fluo-4 fluorescence ratio; stronger effect = higher value. fluorescence ratio F(max-min)/F0 at 10 µM. actives 0.4% (n = 4,000). AID 624114;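 active = calcium fluorescence ratio, averaged over duplicates, at least 3 SD of the buffer-well ratio, meaning a nonspecific response in receptor-free cells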;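 note: untransfected parental HEK293 lacking MrgX1 used as counterscreen for MrgX1 allosteric activators; fluorescence change taken during the second addition on a kinetic imager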
HEK293 Ca cntr2 = counter-screen for MrgX1 activators: effect in parental HEK293 cells; shares compounds with MrgX1 antagonist; Fluo-4 calcium fluorescence (FDSS); stronger effect = higher value; fluorescence ratio F(max-min)/F0 at 10 µM; actives 8.7% (n = 4,000);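 active = calcium fluorescence ratio at least three times the spread of buffer wells, meaning a non-specific response in parental cells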
Numbers without * were called inactive.

For CNC(=O)COc1ccc(S(=O)(=O)Nc2ccc(C)cc2)cc1 the results were MrgX1 allo act inactive, MrgX1 ag inactive, MrgX1 antagonist inactive, RGS4 inh inactive and RGS4 pot inactive.
`c1ccc(-c2nc(NC3CCCC3)c3ccccc3n2)cc1` gave MrgX1 allo act inactive, MrgX1 ag inactive, MrgX1 antagonist inactive, RGS4 inh inactive and RGS4 pot inactive.
Nc1ccc(-c2cnc3ccccc3n2)cc1 was read as MrgX1 allo act inactive, MrgX1 ag 27.8*, MrgX1 antagonist inactive, RGS4 inh inactive, RGS4 pot inactive, MrgX1 ag reconf 87.1%*, HEK293 Ca flux inactive, HEK293 Ca counter inactive and HEK293 Ca cntr2 inactive.
For CCOC(=O)c1nn(-c2cc(C(=O)OC)cc(C(=O)OC)c2)cc1O the results were MrgX1 allo act inactive, MrgX1 ag inactive, MrgX1 antagonist inactive, RGS4 inh inactive and RGS4 pot inactive.
`CC(=O)c1ccc(OC(C)C)c(CSC(=N)N)c1` gave MrgX1 allo act inactive, MrgX1 ag 38*, MrgX1 antagonist inactive, RGS4 inh inactive, RGS4 pot inactive, MrgX1 ag reconf 198.8%*, HEK293 Ca flux inactive, HEK293 Ca counter inactive and HEK293 Ca cntr2 inactive.
For COC(=O)C1=NN(c2cccc(C)c2)C2C(=O)N(c3ccccc3OC)C(=O)C12 (stereo unspecified) the results were MrgX1 allo act inactive, MrgX1 ag inactive, MrgX1 antagonist inactive, RGS4 inh inactive and RGS4 pot inactive.
Screening Cc1cc(C)nc(/N=C(\N)Nc2ccc(CC(=O)OC(C)C)cc2)n1 returned MrgX1 allo act inactive, MrgX1 ag 143*, MrgX1 antagonist inactive, RGS4 inh inactive, RGS4 pot inactive, MrgX1 ag reconf 424.4%*, HEK293 Ca flux inactive, HEK293 Ca counter inactive and HEK293 Ca cntr2 90*.
Screening N=C1/C(=C\c2ccc(SCc3ccco3)o2)C(=O)N=C2SC=NN12 returned MrgX1 allo act inactive, MrgX1 ag 90.4*, MrgX1 antagonist inactive, RGS4 inh inactive, RGS4 pot inactive, MrgX1 ag reconf 267.5%*, HEK293 Ca flux inactive, HEK293 Ca counter inactive and HEK293 Ca cntr2 47*.
`COc1ccc(CNC(=O)CCN2C(=O)c3ccccc3C2=O)cc1OC` gave MrgX1 allo act inactive, MrgX1 ag inactive, MrgX1 antagonist inactive, RGS4 inh inactive and RGS4 pot inactive.
CN1CCc2c(sc3c2C(=O)NC(c2cccs2)N3)C1 (stereo unspecified) was read as MrgX1 allo act inactive, MrgX1 ag 40.2*, MrgX1 antagonist inactive, RGS4 inh inactive, RGS4 pot inactive, MrgX1 ag reconf inactive, HEK293 Ca flux inactive, HEK293 Ca counter inactive and HEK293 Ca cntr2 inactive.
`O=C(C=C=Nc1ccccc1)C(=O)N=C=Cc1ccccc1` gave MrgX1 allo act inactive, MrgX1 ag inactive, MrgX1 antagonist inactive, RGS4 inh inactive and RGS4 pot inactive.
For O=C(NCCCNC(=O)c1c(Cl)cccc1Cl)c1c(Cl)cccc1Cl the results were MrgX1 allo act inactive, MrgX1 ag inactive, MrgX1 antagonist inactive, RGS4 inh inactive and RGS4 pot inactive.
Screening O=C(Nc1ccc(Br)cc1Cl)c1ccc2c(=O)n3c(nc2c1)CCC3 returned MrgX1 allo act inactive, MrgX1 ag 55*, MrgX1 antagonist inactive, RGS4 inh inactive, RGS4 pot inactive, MrgX1 ag reconf 467.7%*, HEK293 Ca flux inactive, HEK293 Ca counter inactive and HEK293 Ca cntr2 102*.
O=S(=O)(CCSc1nc2ccccc2o1)c1nc2ccccc2s1 was read as MrgX1 allo act inactive, MrgX1 ag inactive, MrgX1 antagonist inactive, RGS4 inh inactive and RGS4 pot inactive.
`O=C(Nc1ccc(Cl)cc1Cl)c1ccc2c(=O)n3c(nc2c1)CCC3` gave MrgX1 allo act inactive, MrgX1 ag 85*, MrgX1 antagonist inactive, RGS4 inh inactive, RGS4 pot inactive, MrgX1 ag reconf 461.8%*, HEK293 Ca flux inactive, HEK293 Ca counter inactive and HEK293 Ca cntr2 107*.
For Cc1ccc(C)c(N2CCN(C(=O)C3CCN(c4nc(C)cc(C)n4)CC3)CC2)c1 the results were MrgX1 allo act inactive, MrgX1 ag inactive, MrgX1 antagonist inactive, RGS4 inh inactive and RGS4 pot inactive.
For CCN1C(=O)/C(=C/c2ccc(N3CCCC3)cc2)NC1=S the results were MrgX1 allo act inactive, MrgX1 ag 70.2*, MrgX1 antagonist inactive, RGS4 inh inactive, RGS4 pot inactive, MrgX1 ag reconf inactive, HEK293 Ca flux 0.02*, HEK293 Ca counter inactive and HEK293 Ca cntr2 251*.
Screening O=C(Nc1ccccc1F)C1CCCN(S(=O)(=O)c2ccccc2)C1 (stereo unspecified) returned MrgX1 allo act inactive, MrgX1 ag inactive, MrgX1 antagonist inactive, RGS4 inh inactive and RGS4 pot inactive.
Cc1ccccc1C(=O)NNC(=S)NC(=O)c1ccccc1 was read as MrgX1 allo act inactive, MrgX1 ag 159*, MrgX1 antagonist inactive, RGS4 inh inactive, RGS4 pot inactive, MrgX1 ag reconf 755.5%*, HEK293 Ca flux inactive, HEK293 Ca counter inactive and HEK293 Ca cntr2 146*.
COc1cc(-c2ncc3ccccn23)cc(OC)c1OC was read as MrgX1 allo act inactive, MrgX1 ag inactive, MrgX1 antagonist inactive, RGS4 inh inactive and RGS4 pot inactive.
`COc1ccc(Cl)cc1/C=C1/C(=O)ON=C1C` gave MrgX1 allo act inactive, MrgX1 ag inactive, MrgX1 antagonist inactive, RGS4 inh inactive and RGS4 pot inactive.
`CC1CCC(C(C)C)C(OC(=O)CSc2nc(N)cc(=O)[nH]2)C1` (stereo unspecified) gave MrgX1 allo act inactive, MrgX1 ag inactive, MrgX1 antagonist inactive, RGS4 inh inactive and RGS4 pot inactive.
For CCOC(=O)c1cc2c(ccn2C)n1Cc1ccc(C#N)cc1 the results were MrgX1 allo act inactive, MrgX1 ag 26.5*, MrgX1 antagonist inactive, RGS4 inh inactive, RGS4 pot inactive, MrgX1 ag reconf 132.4%*, HEK293 Ca flux inactive, HEK293 Ca counter inactive and HEK293 Ca cntr2 inactive.

Screens from PubChem BioAssay.
